A selection: hits, their analogues and other compounds. The true share with any hit is near 2.1%.
C2C12 statin = suppression of simvastatin myotoxicity. C2C12 myotubes + simvastatin, ATP luminescence, 48 h; scaled: DMSO 0, geranylgeraniol control 100. rescue of ATP level, % at 7.49 µM. hit rate 0.78% among 330,000;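 active = mean ATP rescue above about 67%, or every replicate alone reaching that limit, limit read from the data, passing the limit was not always enough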;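 note: myotubes were challenged with 10 µM simvastatin during compound exposure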
DENV2 CPE rescue = inhibitors of DENV2 cytopathic effect | hit rate 1.7% among 350,000 | CPE inhibition, % at 9.99 µM | DENV2-infected cells, cytopathic effect rescue, plate reader; in the data active = CPE inhibition above about 20%, passing the limit was not always enough; tested in BHK-21 cells;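 note: 0% = median of neutral control wells and 100% = median of positive control wells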
Cneo AK release = causes C. neoformans cell lysis | hit rate 0.2% among 360,000 | lysis activity, % at 15 µM | adenylate kinase release luminescence, 4 h; normalised: neutral wells 0, clomiphene wells 100;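 active = mean lysis activity across replicates of at least 80%, whatever share of replicates individually reach that level; inactive = mean lysis activity below 80%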
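Test system: log-phase Cryptococcus neoformans yeast cells. Input: 5 × 10^6 yeast cells/mL. Medium: fresh YPD growth medium. Doses: single dose. Incubation: static 4 h at 37 °C with compound, 1 h detection. Measured by: luminescent adenylate kinase detection reagent. Read-out: signal increase indicating cell lysis. Benchmarks: Clomiphene.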
XiGFP reactiv = activators of X-chromosome reactivation in mouse fibroblasts | XiGFP mouse fibroblasts, % GFP-positive cells imaging, 3 d; cells co-treated with 5-aza-dC sensitizer; scaled so ellipticine positive control = 100% | activation, % at 7.58 µM | hit rate 0.055% among 360,000 | AID 743238;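 active = mean normalized replicate activation at least 10% and every replicate at or above 10%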;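 note: 0% = median of on-plate neutral control wells and 100% = ellipticine 6 µM median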
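material = 68-5-11 XiGFP fibroblast line | medium = DMEM plus 5-aza-dC sensitizer | schedule = 3 days compound exposure | benchmarks = positive control ellipticine, 6 µM final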
Numbers without * were called inactive.

How did CCC(=O)N1CCC2(CC1)CN(S(=O)(=O)c1ccccc1)[C@@H](CO)c1[nH]c3cc(OC)ccc3c12 do in these assays?
DENV2 CPE rescue: 27.9*; XiGFP reactiv: 0.0

How did O=C(Nc1cccc(Cl)c1N1CCOCC1)c1ccc([N+](=O)[O-])o1 do in these assays?
C2C12 statin: 97.3*; DENV2 CPE rescue: 5.3; Cneo AK release: 2.6; XiGFP reactiv: 0.5

What do the screens show for `Cc1c(Br)c([N+](=O)[O-])nn1C(C)C(=O)N1CCc2ccccc2C1` (stereo not given)?
C2C12 statin: -0.6; DENV2 CPE rescue: 23.6*; Cneo AK release: 1.8; XiGFP reactiv: 0.0

How did CC(=O)NC[C@H]1[C@@H](c2ccc(-c3cccnc3)cc2)[C@@H](CO)N1C(=O)C1CC1 do in these assays?
C2C12 statin: 12.4; DENV2 CPE rescue: -15.4; Cneo AK release: 0.8; XiGFP reactiv: 0.0

Results for CC(=O)N(C)C[C@H]1OCc2ccccc2-c2ccccc2C(=O)N([C@@H](C)CO)C[C@@H]1C ?
C2C12 statin: -6.1; DENV2 CPE rescue: -3.9; Cneo AK release: -1.4; XiGFP reactiv: -0.6

What do the screens show for `Cc1cccc(-c2ccc([C@@H]3[C@H]4CN(S(=O)(=O)c5cccc(C)c5)CCCCN4[C@H]3CO)cc2)c1`?
DENV2 CPE rescue: -2.0; Cneo AK release: 0.1; XiGFP reactiv: 0.0

Results for CN1C(=O)c2cc(NS(=O)(=O)c3ccc(Cl)cc3)ccc2OC[C@@H]2O[C@H](CC(=O)N3CCc4ccccc4C3)CC[C@H]21 ?
C2C12 statin: 109.1*; DENV2 CPE rescue: 39.9*; Cneo AK release: -5.3; XiGFP reactiv: 0.3

What do the screens show for `COc1ccc(S(=O)(=O)N(C)C[C@@H]2OCCCC[C@H](C)Oc3ccc(NC(=O)NC(C)C)cc3C(=O)N([C@@H](C)CO)C[C@H]2C)cc1`?
DENV2 CPE rescue: 49.2*; Cneo AK release: 1.0; XiGFP reactiv: 0.2

How did C/C=C/c1ccc2c(c1)O[C@H](CN(C)C(=O)CN(C)C)[C@@H](C)CN([C@@H](C)CO)S2(=O)=O do in these assays?
C2C12 statin: 3.3; DENV2 CPE rescue: -0.9; Cneo AK release: 1.9; XiGFP reactiv: -1.1

How did N/C(=N\c1nc2ccccc2o1)NC(=O)c1ccc(Cl)cc1 do in these assays?
C2C12 statin: -35.2; DENV2 CPE rescue: -2.2; XiGFP reactiv: 0.2

How did Cc1cc(=O)oc2c(C)c(OC(C)C(=O)NC(Cc3c[nH]c4ccc(O)cc34)C(=O)O)ccc12 (stereo not given) do in these assays?
C2C12 statin: -10.9; DENV2 CPE rescue: 76.8*; Cneo AK release: -2.1

What do the screens show for `COc1ccc(NC(=O)Nc2ccc3c(c2)C(=O)N([C@@H](C)CO)C[C@H](C)[C@@H](CN(C)C(=O)C2CCCCC2)OCCCC[C@@H](C)O3)cc1`?
C2C12 statin: 24.2; DENV2 CPE rescue: 9.7; Cneo AK release: 5.1; XiGFP reactiv: 0.1

How did Cc1noc(C)c1S(=O)(=O)N(C)C[C@@H]1Oc2ccc(NC(=O)Cc3ccccc3)cc2CC(=O)N([C@@H](C)CO)C[C@H]1C do in these assays?
C2C12 statin: -15.6; DENV2 CPE rescue: -5.0; Cneo AK release: -0.8; XiGFP reactiv: 0.2

What do the screens show for `C[C@@H]1CN([C@H](C)CO)C(=O)c2cc(C3=CCCC3)cnc2O[C@@H]1CN(C)C`?
C2C12 statin: 2.8; DENV2 CPE rescue: -5.1; Cneo AK release: -3.5; XiGFP reactiv: -1.1

Results for O=C(NCC[C@@H]1CC[C@@H](NC(=O)C2CC2)[C@H](CO)O1)c1ccc(F)cc1 ?
C2C12 statin: -5.7; DENV2 CPE rescue: -1.7; Cneo AK release: -2.6; XiGFP reactiv: 0.7

How did N/C(=N\c1nc(CSc2nc3ccccc3s2)cc(=O)[nH]1)Nc1ccc(F)cc1 do in these assays?
DENV2 CPE rescue: 16.4; XiGFP reactiv: 34.9*

How did O=C(C[C@@H]1C[C@@H]2c3cc(NC(=O)C4CCOCC4)ccc3O[C@@H]2[C@@H](CO)O1)NCCc1ccccc1 do in these assays?
C2C12 statin: 2.2; DENV2 CPE rescue: -2.9; Cneo AK release: -7.0; XiGFP reactiv: 0.4

What do the screens show for `COc1ccc2c3c([nH]c2c1)[C@@H](CO)N(C(=O)c1ccncc1)CC31CCN(Cc2cccnc2)CC1`?
DENV2 CPE rescue: -1.9; XiGFP reactiv: 0.1

What do the screens show for `CN1C(=O)c2cc(NC(=O)c3ccccc3)ccc2OC[C@H]2O[C@H](CC(=O)NCC3CC3)CC[C@H]21`?
C2C12 statin: -0.5; DENV2 CPE rescue: 12.7; Cneo AK release: 1.3; XiGFP reactiv: 0.2

What do the screens show for `CS(=O)(=O)N1CCCCN2[C@H](CO)[C@@H](c3ccc(Br)cc3)[C@@H]2C1`?
C2C12 statin: 15.4; DENV2 CPE rescue: -7.6; Cneo AK release: 1.1; XiGFP reactiv: 0.3

Results for C[C@H](CO)N1C[C@H](C)[C@@H](CN(C)Cc2ccccc2)Oc2ccc(NC(=O)Nc3ccc(F)cc3)cc2CC1=O ?
C2C12 statin: -8.0; DENV2 CPE rescue: 1.5; Cneo AK release: -2.5; XiGFP reactiv: 0.0

What do the screens show for `CNC(=O)c1ccc(-c2ccc(F)cc2)s1`?
C2C12 statin: 69.4*; Cneo AK release: -7.0

How did CS(=O)(=O)N(CCc1ccccc1)CC(=O)N1CCc2ccccc2C1 do in these assays?
C2C12 statin: 110.6*; Cneo AK release: -0.9

What do the screens show for `CCC(=O)N1CC2(C1)[C@@H](c1ccc(-c3cccc(F)c3)cc1)[C@@H](CO)N2CC1CC1`?
DENV2 CPE rescue: 20.5*; XiGFP reactiv: -0.1

Results for O=C(CN1CCOCC1)N1CCCCN2[C@H](CO)[C@H](c3ccc(C#Cc4ccccc4F)cc3)[C@@H]2C1 ?
C2C12 statin: -15.1; DENV2 CPE rescue: 48.3*; Cneo AK release: -0.4; XiGFP reactiv: 0.5

Results for CCCn1cnc2c(SCCc3ccccc3)nc(N)nc21 ?
C2C12 statin: -1.9; DENV2 CPE rescue: 1.6; Cneo AK release: -0.7; XiGFP reactiv: 0.1

Results for C[C@@H]1CN([C@@H](C)CO)C(=O)c2cc(C#CC3CCCC3)cnc2O[C@@H]1CN(C)C(=O)Cc1ccccn1 ?
C2C12 statin: 2.6; DENV2 CPE rescue: 12.0; Cneo AK release: 4.2; XiGFP reactiv: -0.1

Results for COc1ccc2c3c(n(C)c2c1)[C@@H](CO)N(C)CC31CCN(CC2CC2)CC1 ?
DENV2 CPE rescue: 48.2*; XiGFP reactiv: 0.3

How did N#Cc1cc(-c2ccccc2)nnc1Sc1ccc(Cl)cc1 do in these assays?
C2C12 statin: 112.5*; Cneo AK release: 0.3

Results for C[C@@H]1CCCCO[C@@H](CN(C)S(=O)(=O)c2ccccc2)[C@@H](C)CN([C@H](C)CO)C(=O)c2cc(NC(=O)Nc3ccc(F)cc3)ccc2O1 ?
DENV2 CPE rescue: -8.3; Cneo AK release: -0.2; XiGFP reactiv: 0.1
